The results in this text go back to ChEMBL document CHEMBL1275343, “A diverse series of substituted benzenesulfonamides as aldose reductase inhibitors with antioxidant activity: design, synthesis, and in vitro activity” (J Med Chem, 2010).

Assay [1] concerns Radical scavenging activity. The assay is described as follows: Antioxidant activity assessed as ratio of IC50 for DPPH radical scavenging activity to concentration of DPPH. In kind it is functional.
Assay [2] concerns the target T1, Aldo-keto reductase family 1 member A1 (Rattus norvegicus) (UniProt P51635).
T1 sequence (whole entry): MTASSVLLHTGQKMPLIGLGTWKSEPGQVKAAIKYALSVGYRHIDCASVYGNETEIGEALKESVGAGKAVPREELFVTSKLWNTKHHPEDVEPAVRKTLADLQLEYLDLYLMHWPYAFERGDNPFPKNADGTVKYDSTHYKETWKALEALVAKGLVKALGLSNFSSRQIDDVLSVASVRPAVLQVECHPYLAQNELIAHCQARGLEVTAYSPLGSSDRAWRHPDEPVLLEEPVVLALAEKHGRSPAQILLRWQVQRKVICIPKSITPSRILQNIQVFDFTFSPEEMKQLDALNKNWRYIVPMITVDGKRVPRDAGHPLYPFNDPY
As to the kind of experiment: Inhibition of Fischer-344 rat kidney AK1A1 at 100 uM.

Assay [3] in a line: Antioxidant activity in L-alpha-phosphatidylcholine dioleoyl liposome assessed as inhibition of AAPH-induced lipid peroxidation by LOOH assay. In kind it is functional. The gist of the method: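 Unilamellar DOPC liposomes (0.8 mM) peroxidized by aqueous-phase peroxyl radicals from thermal decomposition of AAPH; Trolox standard; lipid hydroperoxide (LOOH) quantified against a calibration curve.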

Assay [4] has as its target Aldo-keto reductase family 1 member B1 (Rattus norvegicus) (UniProt P07943). The assay is described as follows: Inhibition of Fischer-344 rat lens ALR2 at 100 uM. In kind it is tissue-based. The note with it: Lens of camera-type eye.
Assay [5] deals with T2, Aldo-keto reductase family 1 member A1 (Rattus norvegicus, UniProt P51635).
T2 sequence (P51635 whole entry): T1 sequence (whole entry)
The assay is described as follows: Inhibition of Fischer-344 rat kidney AK1A1.

Assay [6] concerns the target Aldo-keto reductase family 1 member B1 (Rattus norvegicus, UniProt P07943). As to the kind of experiment: Inhibition of Fischer-344 rat lens ALR2 by least-square analysis. The class given is tissue-based, Lens of camera-type eye. The gist of the method:
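Lenses from Fischer-344 rats of both sexes as ALR2 source; NADPH oxidation followed spectrophotometrically. Five concentrations, IC50 by least-squares of linear portion of log(dose)-response curves (0.889<r²<0.994); triplicate.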

In assay [7] the test system is Radical scavenging activity. The assay is described as follows: Antioxidant activity assessed as DPPH radical scavenging activity after 270 mins by least-square analysis. In kind it is functional. Background: The DPPH test is a chemical assay of radical scavenging.
Assay [8] can be described thus: DPPH radical scavenging activity assessed as initial rate of interaction at 0.2 mM. The class given is functional. The method, boiled down: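 Equimolar compound and DPPH (0.2 mM each) in ethanol; initial rate estimated from the roughly linear absorbance decrease over the first 30 s. Triplicate.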
The species named for assay [9] is Rattus norvegicus. As to the kind of experiment: Selectivity ratio of IC50 for Fischer-344 rat kidney AK1A1 to IC50 for Fischer-344 rat lens ALR2. In kind it is tissue-based. The following applies: Lens of camera-type eye.
For assay [10], the species on record is Rattus norvegicus. As to the kind of experiment: Selectivity ratio of inhibition of Fischer-344 rat lens ALR2sto inhibition of Fischer-344 rat kidney AK1A1 at 100 uM. The following applies: Lens of camera-type eye. In kind it is tissue-based. The gist of the method: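 Ratio of % inhibition of rat lens ALR2 to % inhibition of rat kidney ALR1, each measured at 100 μM compound.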

In assay [11] the target is T3, Aldo-keto reductase family 1 member A1 (Homo sapiens, UniProt P14550).
T3 sequence (P14550 whole entry): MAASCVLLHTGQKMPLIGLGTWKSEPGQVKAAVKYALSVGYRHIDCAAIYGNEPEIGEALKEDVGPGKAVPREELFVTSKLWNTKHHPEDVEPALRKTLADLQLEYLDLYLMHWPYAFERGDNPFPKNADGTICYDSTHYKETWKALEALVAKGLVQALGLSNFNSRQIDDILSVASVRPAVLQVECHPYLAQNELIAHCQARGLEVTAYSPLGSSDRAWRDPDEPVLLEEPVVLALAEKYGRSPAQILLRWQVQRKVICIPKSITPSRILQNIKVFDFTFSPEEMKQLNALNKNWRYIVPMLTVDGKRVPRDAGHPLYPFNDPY
As to the kind of experiment: Inhibition of AK1A1.

Molecules are shown by their SMILES.

What is called inhibition is the relative decrease from the control value, in per cent. High values mean a strong effect, low ones a weak effect. One may read the IC50 as the concentration at which inhibition is half-maximal. On to `Nc1ccc(S(=O)(=O)N(Cc2ccc(Br)cc2F)c2cc(F)c(O)c(F)c2)cc1`, for which the Ratio in assay [1] is 0.31. Further, the inhibition in [2] was 95.3%; in assay [4], 87.4%. For the same molecule, the IC50 in assay [3] was found to be 73.1 µM; in assay [5], 0.323 µM; in assay [6], 0.397 µM; in assay [7], 61.9 µM. Further, the Activity in assay [8] came out at 0.977 s⁻¹. For the same molecule, the Ratio IC50 in the assay listed under Rattus norvegicus [9] worked out at 0.81.
As for `O=S(=O)(c1ccccc1)N(Cc1ccc(Br)cc1F)c1cc(F)c(O)c(F)c1`, the Ratio in [1] amounted to 0.3. Moreover, the values for the inhibition in [2] and in [4] were 69.2% and 74.6%, respectively. Besides, the IC50 stood at 66 µM in assay [3], 11.9 µM in assay [5], 5.7 µM in assay [6] and 60.9 µM in assay [7]. Also, in [8], the Activity worked out at 1 s⁻¹. Besides, the Ratio IC50 in the assay listed under Rattus norvegicus [9] worked out at 2.09.
As to `O=S(=O)(Nc1cc(F)c(O)c(F)c1)c1ccc(-n2cccc2)cc1`, the Ratio in assay [1] stood at 0.24. Besides, the inhibition in assay [2] amounted to 41.7%; in [4] it was 61.1%. Also, the half-inhibitory concentration (IC50) was determined as 97.1 µM in assay [3], 281 µM in assay [5], 57.1 µM in assay [6] and 48.6 µM in assay [7]. Besides, the Activity in assay [8] was 0.489 s⁻¹. The Ratio IC50 in the assay filed under Rattus norvegicus [9] is 4.92.
With `Cc1c(C)c2c(c(C)c1O)CCC(C)(C(=O)O)O2` (centres undefined) [TROLOX], the Ratio in assay [1] is 0.19. In addition, the IC50 came out at 93.5 µM in assay [3] and 37 µM in [7]. Also, the Activity in assay [8] stood at 1.81 s⁻¹.
As for `O=S(=O)(NCc1nnn[nH]1)c1ccccc1`, the inhibition turned out to be 19.9% in assay [2] and 23.8% in assay [4]. Further, the Selectivity ratio in the assay filed under Rattus norvegicus [10] was found to be 1.2.
Turning to `O=C1NOC[C@@H]1NS(=O)(=O)c1ccccc1`, the results for the inhibition in assay [2] and in assay [4] were 2.67% and 48.9%, respectively. This molecule also gave an IC50 in assay [6] of 71.2 µM. For the same molecule, in the assay listed under Rattus norvegicus [10], the Selectivity ratio is 18.3.
As to `CS(=O)(=O)NC(=O)CNS(=O)(=O)c1ccccc1`, the inhibition was 12.2% in assay [2] and 32.9% in [4]. The Selectivity ratio in the assay listed under Rattus norvegicus [10] stood at 2.69.
As to `O=[N+]([O-])c1ccc(S(=O)(=O)N(Cc2ccc(Br)cc2F)c2cc(F)c(O)c(F)c2)cc1`, the Ratio in assay [1] turned out to be 0.31. The inhibition turned out to be 69.8% in assay [2] and 75.1% in assay [4]. Also, the half-inhibitory concentration (IC50) amounted to 61.8 µM in assay [3], 15.4 µM in assay [5], 9 µM in assay [6] and 61.5 µM in assay [7]. In addition, the Activity in [8] came out at 0.974 s⁻¹. Besides, in the assay listed under Rattus norvegicus [9], the Ratio IC50 came out at 1.71.
`CCNC(=O)Nc1ccc(S(=O)(=O)Nc2cc(F)c(O)c(F)c2)cc1`: in [1], the Ratio was found to be 0.28. For the same molecule, the inhibition was found to be 68.5% in assay [2] and 63.6% in [4]. Moreover, the IC50 in [3] was determined as 81.7 µM; in [5], 25.5 µM; in [6], 37.8 µM; in assay [7], 51.6 µM. Further, the Activity in assay [8] came out at 0.859 s⁻¹. In the assay filed under Rattus norvegicus [9], the Ratio IC50 came out at 0.67.
Consider `O=C(Nc1ccc(S(=O)(=O)Nc2cc(F)c(O)c(F)c2)cc1)c1ccccc1`, for which the Ratio in [1] amounted to 0.25. In addition, the figures for the inhibition in assay [2] and in assay [4] were 81.1% and 87.7%, respectively. Besides, the concentration for half-maximal inhibition (IC50) in [3] stood at 68.6 µM; in assay [5], 6.9 µM; in assay [6], 7.9 µM; in assay [7], 49.7 µM. The Activity in [8] came to 0.817 s⁻¹. The Ratio IC50 in the assay filed under Rattus norvegicus [9] stood at 0.87.
For `O=C(O)CNS(=O)(=O)c1ccccc1`, the inhibition stood at 30.5% in [2] and 51.7% in assay [4]. Moreover, in assay [6], the IC50 is 86.7 µM. Besides, in the assay listed under Rattus norvegicus [10], the Selectivity ratio was found to be 1.69.
For the molecule `O=S(=O)(Nc1cc(F)c(O)c(F)c1)c1ccccc1`, the Ratio in assay [1] worked out at 0.25. Besides, the values for the inhibition in [2] and in assay [4] were 79.2% and 71.3%, respectively. Also, the IC50 turned out to be 95.9 µM in assay [3], 19.6 µM in assay [5] and 49 µM in assay [7]. In assay [8], the Activity was found to be 0.498 s⁻¹. Also, the Selectivity ratio in the assay filed under Rattus norvegicus [10] worked out at 0.89. The Ratio IC50 in the assay filed under Rattus norvegicus [9] was 0.6.
Regarding `O=S(=O)(Nc1cc(F)c(O)c(F)c1)c1ccc(C(F)(F)F)cc1`, the Ratio in assay [1] came to 0.23. In addition, the results for the inhibition in [2] and in [4] were 50.6% and 55.8%, respectively. Moreover, the 50% inhibitory concentration (IC50) amounted to 66 µM in assay [3], 105 µM in assay [5], 91.5 µM in assay [6] and 45.1 µM in assay [7]. For the same molecule, the Activity in assay [8] came out at 0.49 s⁻¹. Further, in the assay listed under Rattus norvegicus [9], the Ratio IC50 was found to be 1.15.
For the molecule `O=C1NOC[C@H]1NS(=O)(=O)c1ccccc1`, the inhibition in [2] stood at 22.4%; in assay [4] it was 25.7%. For the same molecule, the Selectivity ratio in the assay filed under Rattus norvegicus [10] is 1.15.
`O=[N+]([O-])c1ccc(S(=O)(=O)Nc2cc(F)c(O)c(F)c2)cc1`: the Ratio in [1] came out at 0.27. Also, the inhibition stood at 55.7% in assay [2] and 63.9% in assay [4]. The figures for the IC50 in [3], in assay [5] and in [7] were 45.7 µM, 133 µM and 54.8 µM, respectively. Besides, the Activity in assay [8] was 0.465 s⁻¹. In the assay listed under Rattus norvegicus [9], the Ratio IC50 was found to be 2.99.
On to `COc1ccc(S(=O)(=O)Nc2cc(F)c(O)c(F)c2)cc1`, for which the Ratio in [1] turned out to be 0.23. The inhibition in [2] was 83%; in assay [4], 79.5%. The figures for the IC50 in assay [3], in [5] and in assay [7] were 55.1 µM, 23.8 µM and 45.2 µM, respectively. For the same molecule, the Activity in [8] turned out to be 0.661 s⁻¹. Besides, in the assay filed under Rattus norvegicus [9], the Ratio IC50 was 1.54.
In the case of `COc1ccc(C(=O)Nc2ccc(S(=O)(=O)Nc3cc(F)c(O)c(F)c3)cc2)cc1`, the Ratio in [1] was determined as 0.26. The inhibition amounted to 71.7% in [2] and 77.9% in [4]. Moreover, the IC50 is 70.7 µM in assay [3], 12.4 µM in assay [5], 12 µM in [6] and 56.9 µM in [7]. For the same molecule, the Activity in assay [8] worked out at 0.995 s⁻¹. For the same molecule, the Ratio IC50 in the assay listed under Rattus norvegicus [9] was found to be 1.03.
Turning to `Nc1ccc(S(=O)(=O)Nc2cc(F)c(O)c(F)c2)cc1`, the Ratio in assay [1] worked out at 0.22. For the same molecule, the values for the inhibition in [2] and in assay [4] were 85.4% and 84.1%, respectively. The figures for the IC50 in assay [3], in assay [5] and in [7] were 48.1 µM, 10.3 µM and 44.7 µM, respectively. Besides, the Activity in assay [8] was 0.777 s⁻¹. The Ratio IC50 in the assay listed under Rattus norvegicus [9] is 0.73.
Turning to `O=S(=O)(c1ccccc1)N(c1cc(F)c(O)c(F)c1)S(=O)(=O)c1ccccc1`, the Ratio in assay [1] came out at 0.32. For the same molecule, the inhibition in assay [2] is 93.8%; in assay [4], 65.1%. Also, the IC50 turned out to be 139 µM in [3], 9.7 µM in [5], 28.1 µM in assay [6] and 63.2 µM in [7]. Moreover, the Activity in assay [8] is 0.967 s⁻¹. Further, the Ratio IC50 in the assay listed under Rattus norvegicus [9] was found to be 0.35.
`CCCC(CCC)C(=O)O` [VALPROIC ACID] returned an IC50 in [11] of 50.1 µM.
As to `O=S(=O)(Nc1nnn[nH]1)c1ccccc1`, the inhibition in assay [2] amounted to 21.7%; in assay [4], 44.8%. For the same molecule, in the assay listed under Rattus norvegicus [10], the Selectivity ratio is 2.06.
